# Source: paper PMC10952047 (iScience, 2024)
# No end group written: not given here.
# Molecular target: T1, CKR-1 (Caenorhabditis elegans, UniProt P91487)
# T1 sequence (P91487 1-421): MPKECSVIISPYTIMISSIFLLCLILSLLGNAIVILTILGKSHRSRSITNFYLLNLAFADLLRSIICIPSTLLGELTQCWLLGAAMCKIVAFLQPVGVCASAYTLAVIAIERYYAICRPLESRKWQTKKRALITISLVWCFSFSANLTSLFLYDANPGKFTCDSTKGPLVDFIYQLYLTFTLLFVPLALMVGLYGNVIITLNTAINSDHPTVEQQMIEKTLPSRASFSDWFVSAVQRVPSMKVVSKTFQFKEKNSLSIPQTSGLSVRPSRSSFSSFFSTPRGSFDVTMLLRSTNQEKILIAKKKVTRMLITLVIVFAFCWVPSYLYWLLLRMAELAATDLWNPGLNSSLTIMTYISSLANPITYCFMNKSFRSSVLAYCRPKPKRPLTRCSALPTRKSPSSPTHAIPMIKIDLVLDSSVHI
# Assay type: cell-based, C. elegans
# Summary of the method: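 CKR-1 cDNA cloned into pGH19, and 50 ng sense cRNA injected per oocyte. Oocytes kept 2-3 days at 18°C in ND96. TEVC at -80 mV with 3 M KCl electrodes. Perfusion switched from ND96 to high-K+ bath (96 mM KCl, pH 7.3) to read […] Ca2+-gated Cl- currents evoked by synthetic peptide. Washout in high-K+, then ND96.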
substance,measurement,setting,value
DYRPLQF-NH2 [NLP-12a],EC50,,26.5 nM
same,EC50 of NLP-12a relative to NLP-18a,"ratio of EC50 values, X. laevis oocytes expressing CKR-1",approximately twice that of NLP-18a
